Reference: article PMC3846175 (Bioorganic & medicinal chemistry, 2013)
“And” between values parts separate entries of the source, which are not always exact repeats. Identical values can stand only once. Counter-ions that a name gives are not always drawn. Like-named read-outs stand apart in the source and are kept apart here.

What was measured:
T. b. r. STIB900 [1] = conditions: mouse, ref [10], [14], [16], [23], cited from earlier work
T. b. brucei GVR35 [2] = conditions: mouse; po 100 mg/kg for 5 days; ref [5]; cited from earlier work
[3] = test system: Trypanosoma brucei rhodesiense STIB900; conditions: read-out: T. b. r. IC50; strain STIB900; comparator data; ref [10], [16]; cited from earlier work
Plasmodium falciparum K1 [4] = conditions: read-out: P. f. IC50; strain K1; comparator data; ref [10], [16]; cited from earlier work
T. b. r. STIB900 [5] = assay: T. b. r. STIB900 acute mouse model; type: in vivo, Trypanosoma brucei rhodesiense
poly(dA-dT)2 = assay: Thermal melting; type: binding
T. b. brucei GVR35 [6] = assay: T. b. brucei GVR35 CNS mouse model; type: in vivo, Trypanosoma brucei brucei
How it was run: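 Second-stage (CNS) infection model in mice with T. b. brucei GVR35. The test compound was given orally at 100 mg/kg for 5 days, and a 10-day course was also run. The comparator was diminazene, given as a single 40 mg/kg intraperitoneal dose. Survival was the endpoint. Protocols were approved by the Canton Basel-Stadt veterinary authorities.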

Plasmodium falciparum K1 [7] = assay: In vitro assay with P. f. K1 strain; type: cell-based; conditions: IC50 ratio
[8] = po 100 mg/kg for 5 days, 100 mg/kg

N=C(N)c1ccc(-c2ccc(-c3ccc(C(=N)N)cc3)o2)cc1 [2a, furamidine]
Cures (mice that survive and are parasite free for 60 days) (T. b. r. STIB900 [1]; ip 5 mg/kg daily for 4 days): 1/4 | Survival (average days of survival) (T. b. r. STIB900 [1]; ip 5 mg/kg daily for 4 days): >46 days | Cures (mice that survive and are parasite free for 60 days) (T. b. r. STIB900 [1]; ip 20 mg/kg daily for 4 days): 3/4 | Survival (average days of survival) (T. b. r. STIB900 [1]; ip 20 mg/kg daily for 4 days): >57.75 days

N=C(NO)c1ccc(-c2ccc(-c3ccc(/C(N)=N\O)cc3)o2)cc1 [2b]
Cures (mice that survive and are parasite free for 60 days) (T. b. r. STIB900 [1]; po 100 mg/kg daily for 4 days, 100 mg/kg): no cure and 0/4

CONC(=N)c1ccc(-c2ccc(-c3ccc(C(=N)NOC)cc3)o2)cc1 [2c, pafuramidine]
MSD (mean survival days) (T. b. brucei GVR35 [2]): >167.8 days | No. of mice cured (survival >180 days without parasitemia relapse) (T. b. brucei GVR35 [2]): 3/5 | Cures (mice that survive and are parasite free for 60 days) (T. b. r. STIB900 [1]; po 10 mg/kg daily for 4 days): 4/4 | Survival (average days of survival) (T. b. r. STIB900 [1]; po 10 mg/kg daily for 4 days): >60 days | Cures (mice that survive and are parasite free for 60 days) (T. b. r. STIB900 [1]; po 25 mg/kg daily for 4 days): 4/4 | Survival (average days of survival) (T. b. r. STIB900 [1]; po 25 mg/kg daily for 4 days): >60 days

N=C(N)c1ccc(-c2ccc(-c3ccc(C(=N)N)cn3)o2)cc1 [3a]
IC50 [3]: 6.5 nM | IC50 (Plasmodium falciparum K1 [4]): 6.5 nM | Cures (mice that survive and are parasite free for 60 days) (T. b. r. STIB900 [1]; ip 5 mg/kg daily for 4 days): 3/4 | Survival (average days of survival) (T. b. r. STIB900 [1]; ip 5 mg/kg daily for 4 days): >54.5 days | Cures (mice that survive and are parasite free for 60 days) (T. b. r. STIB900 [1]; ip 20 mg/kg daily for 4 days): 4/4 | Survival (average days of survival) (T. b. r. STIB900 [1]; ip 20 mg/kg daily for 4 days): >60 days

CO/N=C(\N)c1ccc(-c2ccc(-c3ccc(/C(N)=N/OC)cn3)o2)cc1 [3c]
MSD (mean survival days) (T. b. brucei GVR35 [2]): >180 days | No. of mice cured (survival >180 days without parasitemia relapse) (T. b. brucei GVR35 [2]): 5/5 | Cures (mice that survive and are parasite free for 60 days) (T. b. r. STIB900 [1]; po 25 mg/kg daily for 4 days): 4/4 | Survival (average days of survival) (T. b. r. STIB900 [1]; po 25 mg/kg daily for 4 days): >60 days

N=C(N)c1ccc(-c2ccc(-c3ccc(C(=N)N)cn3)o2)nc1 [4a]
IC50 [3]: 21 nM | IC50 (Plasmodium falciparum K1 [4]): 83 nM | Cures (mice that survive and are parasite free for 60 days) (T. b. r. STIB900 [1]; ip 5 mg/kg daily for 4 days): 3/4 | Survival (average days of survival) (T. b. r. STIB900 [1]; ip 5 mg/kg daily for 4 days): >49.5 days | Cures (mice that survive and are parasite free for 60 days) (T. b. r. STIB900 [1]; ip 20 mg/kg daily for 4 days): 4/4 | Survival (average days of survival) (T. b. r. STIB900 [1]; ip 20 mg/kg daily for 4 days): >60 days

CO/N=C(\N)c1ccc(-c2ccc(-c3ccc(/C(N)=N/OC)cn3)o2)nc1 [4c]
MSD (mean survival days) (T. b. brucei GVR35 [2]): >180 days | No. of mice cured (survival >180 days without parasitemia relapse) (T. b. brucei GVR35 [2]): 5/5 | Cures (mice that survive and are parasite free for 60 days) (T. b. r. STIB900 [1]; po 25 mg/kg daily for 4 days): 2/4 | Survival (average days of survival) (T. b. r. STIB900 [1]; po 25 mg/kg daily for 4 days): >42 days

N=C(N)c1ccc(-c2cncc(-c3ccc(C(=N)N)cc3F)n2)c(F)c1 [15b, 2,6-Di-(4′-amidino-2′-fluorophenyl)pyrazine hydrochloride]
Cures (mice that survive and are parasite free for 60 days) (T. b. r. STIB900 [5]; ip 5 mg/kg daily for 4 days): no cures

N=C(N)c1ccc(-c2cncc(-c3ccc(C(=N)N)cn3)n2)cc1 [19a, 2-(4′-amidinophenyl)-6-(5′-amidinopyridin-2′-yl)pyrazine hydrochloride]
Decrease in ΔTm value relative to parent compound 10 (poly(dA-dT)2): 2 °C

N=C(N)c1ccc(-c2cncc(-c3ccc(C(=N)N)cn3)n2)nc1 [23a, 2,6-Di-(5′-amidinopyridin-2′-yl)pyrazine hydrochloride]
Decrease in ΔTm value relative to parent compound 10 (poly(dA-dT)2): 3.9 °C

N=C(N)c1ccc(-c2cncc(-c3ccc(C(=N)N)nc3)n2)cn1 [23b, 2,6-Di-(2′-amidinopyridin-5′-yl)pyrazine hydrochloride]
Decrease in ΔTm value relative to parent compound 10 (poly(dA-dT)2): 3.0 °C

N/C(=N\O)c1ccc(-c2cncc(-c3ccc(/C(N)=N\O)nc3)n2)cn1 [24b, 2,6-Di-(2′-N-hydroxyamidinopyridin-5′-yl)pyrazine hydrochloride]
MSD (mean survival days) (T. b. brucei GVR35 [6]; po 100 mg/kg for 5 days): 67.2 days | No. of mice cured (survival >180 days without parasitemia relapse) (T. b. brucei GVR35 [6]; [8]): not curative and 0/5 | Cures (mice that survive and are parasite free for 60 days) (T. b. r. STIB900 [5]; po 25 mg/kg daily for 4 days): cures of all mice

CO/N=C(\N)c1ccc(-c2cncc(-c3ccc(/C(N)=N\OC)cn3)n2)nc1 [25a, 2,6-Di-(5′-N-methoxyamidinopyridin-2′-yl)pyrazine hydrochloride]
MSD (mean survival days) (T. b. brucei GVR35 [6]; po 100 mg/kg for 5 days): 95.2 days | No. of mice cured (survival >180 days without parasitemia relapse) (T. b. brucei GVR35 [6]; [8]): not curative and 0/5

N=C(N)c1ccc(-c2cnc(-c3ccc(C(=N)N)cc3)cn2)cc1 [compound 6]
IC50 [3]: 18 nM | IC50 (Plasmodium falciparum K1 [4]): 0.4 nM | Cures (mice that survive and are parasite free for 60 days) (T. b. r. STIB900 [1]; ip 5 mg/kg daily for 4 days, 5 mg/kg): no cure and 0/4

N=C(N)c1ccc(-c2cncc(-c3ccc(C(=N)N)cc3)n2)cc1 [compound 10, 2,6-Di-(4′-amidinophenyl)pyrazine hydrochloride]
Fold less potent than 6 against P. f. (Plasmodium falciparum K1 [7]): 25 fold

N/C(=N\O)c1ccc(-c2cncc(-c3ccc(/C(N)=N/O)cc3)n2)cc1 [compound 11, 2,6-Di-(4′-N-hydroxyamidinophenyl)pyrazine hydrochloride]
No. of mice cured (survival >180 days without parasitemia relapse) (T. b. brucei GVR35 [6]; [8]): no cures and 0/5 | Cures (mice that survive and are parasite free for 60 days) (T. b. r. STIB900 [5]; po 25 mg/kg daily for 4 days): cures of all mice

CO/N=C(\N)c1ccc(-c2cncc(-c3ccc(/C(N)=N\OC)cc3)n2)cc1 [compound 12, 2,6-Di-(4′-N-methoxyamidinophenyl)pyrazine hydrochloride]
No. of mice cured (survival >180 days without parasitemia relapse) (T. b. brucei GVR35 [6]; po 100 mg/kg for 5 days): 2/5 | No. of mice cured (survival >180 days without parasitemia relapse) (T. b. brucei GVR35 [6]; po 100 mg/kg for 10 days): 3/4
